Compound activity (PubChem BioAssay)
Compounds with a hit are over-represented: about 0.77% of the library has one in this group of screens.
hIAP inh – blocks human intestinal alkaline phosphatase | P09923 | purified IAP, CDP-Star luminescence, 30 min | inhibition, % at 10 µM | actives 0.12% (n = 330,000);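 active = inhibition reaching a set limit with compound at 10 µM in the primary screen, cut at about 35% in these data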;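 note: plate controls were DMSO wells with enzyme for no effect and no-enzyme buffer wells for full effect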
Target sequence (P09923 whole entry, looked up): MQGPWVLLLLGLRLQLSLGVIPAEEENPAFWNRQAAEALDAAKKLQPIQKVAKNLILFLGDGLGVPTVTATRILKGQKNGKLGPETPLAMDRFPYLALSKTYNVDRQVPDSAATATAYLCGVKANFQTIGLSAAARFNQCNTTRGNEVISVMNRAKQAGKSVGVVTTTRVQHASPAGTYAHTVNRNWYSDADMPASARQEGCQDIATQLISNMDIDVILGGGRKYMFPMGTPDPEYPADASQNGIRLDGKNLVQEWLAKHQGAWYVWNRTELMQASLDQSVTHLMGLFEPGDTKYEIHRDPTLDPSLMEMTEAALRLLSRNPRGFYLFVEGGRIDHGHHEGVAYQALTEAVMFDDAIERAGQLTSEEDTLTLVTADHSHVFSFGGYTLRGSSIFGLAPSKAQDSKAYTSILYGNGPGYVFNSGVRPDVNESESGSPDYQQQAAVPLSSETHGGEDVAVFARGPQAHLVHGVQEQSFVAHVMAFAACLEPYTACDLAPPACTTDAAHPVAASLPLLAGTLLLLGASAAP
bIAP inhibitor – blocks bovine intestinal alkaline phosphatase activity; purified bovine IAP, CDP-star luminescence, 30 min; inhibition, % at 20 µM; 190,000 tested, under 10 active;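 active = over 50% inhibition of intestinal alkaline phosphatase at 20 µM in the single-dose screen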
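System: Purified bovine intestinal alkaline phosphatase (IAP) enzyme | Input: IAP diluted 1/65,000,000 in the well | Also added: CDP-star chemiluminescent phosphatase substrate, 30 µM final | Dosing: 20 µM single dose | Times: Enzyme reaction for 30 min at room temperature | Detection: Luminescence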
mIAP inh – mouse IAP inhibition; purified mouse IAP, CDP-Star luminescence, 30 min; inhibition, % at 10 µM; actives 0.2% (n = 330,000); AID 2806;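 active = inhibition of at least 40% at 10 µM in the primary screen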;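 note: plate controls were DMSO with enzyme for no effect and no enzyme wells for full effect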
bIAP act – intestinal alkaline phosphatase (bovine) activation. actives 0.17% (n = 200,000). AID 1016. purified bovine IAP, CDP-star luminescence, 30 min; stronger effect = higher value; fold of DMSO-control signal, blank-subtracted. activation factor at 20 µM;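 active = activation factor of 2 or more at 20 µM, a signal rise over negative controls twice the positive control's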
mIAP activ – mouse IAP activation. muIAP, CDP-Star luminescence, 30 min; stronger effect = higher value; 1 = vehicle-only enzyme signal, 0 = enzyme-free wells. activation factor at 10 µM. actives 0.24% (n = 330,000). AID 2805;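 active = activation factor of at least 2 at 20 µM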
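also added = chemiluminescent substrate CDP-Star | test system = mouse IAP enzyme | signal = chemiluminescence readout | compound = DMSO-dissolved test compounds | incubation = 30 min at room temperature | benchmarks = DMSO wells, no-enzyme wells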
hIAP act – increases human intestinal alkaline phosphatase activity. actives 0.16% (n = 330,000). purified human IAP, CDP-Star luminescence, 30 min; stronger effect = higher value; 1 = vehicle-only enzyme, 0 = enzyme-free background. activation factor at 10 µM;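 active = activation factor of the enzyme at least 2-fold when tested at 20 µM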
hIAP act conf – human IAP activation confirmation. shares compounds with hIAP act. purified IAP, CDP-Star luminescence, 30 min; stronger effect = lower value. activation (%Activity, negative = activation), % at 8.3 µM. actives 10% (n = 880);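 active = at least twofold enzyme activation in any of six single-dose repeats, which the averaged readout prints as negative percent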
* marks the source's active call; other numbers are inactive results; nt = no result given.

SMILES	hIAP inh	bIAP inhibitor	mIAP inh	bIAP act	mIAP activ	hIAP act	hIAP act conf
CCCCn1c(O)c(N=Nc2ccccc2O)c2ccccc21	-174	nt	20	nt	0.8	2.7*	6
Cc1ccccc1NC1=NC2(CCCC2)N=C(N)N1	2	-6	3	1.1	0.97	0.98	nt
Cc1cc(C)cc(N(CCC#N)C(=O)COC(=O)c2nc3nc(C)cc(C)n3n2)c1	2	nt	-5	nt	1	0.97	nt
O=C(CCN1C(=O)C2CC=CCC2C1=O)Nc1nc(-c2ccc(F)c(F)c2)cs1 (configuration not stated)	-16	nt	-10	nt	1.1	1.2	nt
O=C(CCCCC(=O)NNC(=O)COc1ccccc1)NNC(=O)COc1ccccc1	-151	nt	16	nt	0.84	2.5*	-88*
CCOC(=O)c1cccnc1SCc1cc(=O)n2ccccc2n1	2	16	-4	0.8	1	0.98	nt
O=C(CN1C2=NCCCN2c2ccccc21)c1ccc([N+](=O)[O-])cc1	1	4	-6	1	1.1	0.99	nt
COC(=O)c1ccc(NC(=S)NCCc2cccc(C)c2)cc1	-9	34	-94	0.7	1.9	1.1	nt
Oc1ccc(-c2csc(-c3cccnc3)n2)cc1O	41*	nt	25	nt	0.75	0.59	6
COc1ccc(N2CC(C(=O)N[C@@H](C)C(=O)NCCc3ccccc3)CC2=O)cc1 (some centres not stated)	-21	nt	2	nt	0.98	1.2	nt
CN(Cc1ccccc1)C(=O)c1[nH]cnc1C(=O)Nc1nccs1	-145	nt	0	nt	1	2.5*	-141*
Cc1cccn2c(=O)c3cc(C(=O)NC4CCCC4)c(=N)n(C4CCCCC4)c3nc12	36*	nt	-8	nt	1.1	0.64	-122*
N#Cc1cc2c(nc1SCc1ccccc1)CCCCC2	24	36	-1	0.6	1	0.76	nt
O=C1Nc2ccccc2/C1=N\N=C\c1ccc(O)c(O)c1	35*	nt	36	nt	0.64	0.65	62
CCOC(=O)c1sc(NC(=O)CSc2n[nH]c(-c3ccc(Cl)cc3Cl)n2)c(C#N)c1C	69*	13	32	0.9	0.68	0.31	-1
COc1c(-c2ccc(O)c(O)c2)oc2cc(O)cc(O)c2c1=O	60*	nt	31	nt	0.69	0.4	2
CNC(=O)c1[nH]cnc1C(=O)Nc1ccccn1	-110	-51	13	1.5	0.87	2.1*	-18
O=C(N/N=C/c1ccccc1O)C(=O)Nc1ccccn1	-105	-36	19	1.4	0.81	2*	9
O=C(NC(=S)NNC(=O)c1ccccc1O)c1cccs1	-102	nt	23	nt	0.77	2*	-3
Cc1ccc(NC(=S)NC2CC3CCC(C2)N3Cc2ccco2)cc1C (configuration not stated)	-19	0	-42	1	1.4	1.2	nt
Cc1noc(-c2ccccc2)c1NC(=O)Nc1ccccc1	1	nt	-49	nt	1.5	0.99	nt
O=C(Nc1ccccc1)Nc1ccc(Br)cc1F	17	14	-81	0.9	1.8	0.83	nt
CC[n+]1c(/C=C/c2c[nH]c3ccccc23)ccc2cc(C)ccc21	36*	30	31	0.7	0.69	0.64	-86*
CC1(C)C(=O)CC[C@@]2(C)[C@H]1CC[C@@]1(C)CC3=C(CC[C@@H]12)[C@@]1(C)CCC(=O)C(C)(C)[C@@H]1CC3	5	nt	-7	nt	1.1	0.95	nt
Cc1cccc(CNC(=O)C(C)n2nc(C)c3c(C)n(-c4ccccc4)nc3c2=O)c1 (configuration not stated)	-26	nt	2	nt	0.98	1.3	nt
O=C(NNC(=O)c1ccc(Br)o1)c1csc(N2CCOCC2)n1	-115	nt	11	nt	0.89	2.2*	10
Cc1ccc(S(=O)(=O)N2CCOCC2)cc1C(=O)NCc1ccccn1	-12	nt	9	nt	0.91	1.1	nt
